The nature of test [1]: Inhibition of bacterial OXA-48 using nitrocefin as substrate preincubated for 15 mins followed by susbtrate addition and measured after 10 mins by spectrophotometric method. Also on record: species or system Bacteria.
A short description of test [2]: Inhibition of bacterial KPC-2 using imipenem as substrate preincubated for 15 mins followed by susbtrate addition and measured after 10 mins by spectrophotometric method. Also on record: species or system Bacteria.
The test system of test [3] is Escherichia coli. Nature of the test: Inhibition of NDM-1/CMY-6/OXA-1 in Escherichia coli CDC-0055 assessed as meropenem antibacterial activity at 4 ug/ml after 16 to 20 hrs by CLSI-based microbroth dilution method (reference value: […] ug/ml). A general note: In broth dilution the organism is exposed to a series of concentrations in liquid medium.
In test [4] the test system is Acinetobacter baumannii. The experiment in a line: Inhibition of VIM-1/VIM-2/VIM-4/NDM-1 in Acinetobacter baumannii assessed as cefepime antibacterial activity at 4 ug/ml after 16 to 20 hrs by CLSI-based microbroth dilution method. The procedure, abridged: (§1)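 Panel of 14 clinical isolates expressing class B VIM- or NDM-type MBLs: E. coli (4), E. cloacae (2), K. pneumoniae (4), P. aeruginosa (1), A. baumannii (3).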

The subject of test [5] is Escherichia coli. Nature of the test: Inhibition of VIM-1/VIM-2/VIM-4/NDM-1 in Escherichia coli assessed as cefepime antibacterial activity at 4 ug/ml after 16 to 20 hrs by CLSI-based microbroth dilution method. The procedure, abridged: as §1
For test [6], the system named is Klebsiella pneumoniae ATCC BAA-1705. The experiment in a line: Inhibition of KPC-2 in Klebsiella pneumoniae ATCC BAA 1705 assessed as meropenem antibacterial activity at 4 ug/ml after 16 to 20 hrs by CLSI-based microbroth dilution method (reference value: […] ug/ml).
Test [7] has as its system Klebsiella pneumoniae. Nature of the test: Inhibition of TEM/CTX-M/SHV in Klebsiella pneumoniae 9032 assessed as cefepime antibacterial activity at 4 ug/ml after 16 to 20 hrs by CLSI-based microbroth dilution method (reference value: […] ug/ml).
Test [8] has as its system Enterobacter cloacae. The experiment in a line: Inhibition of VIM-1/VIM-2/VIM-4/NDM-1 in Enterobacter cloacae assessed as cefepime antibacterial activity at 4 ug/ml after 16 to 20 hrs by CLSI-based microbroth dilution method. The procedure, abridged:
as §1

Test [9] in a line: Inhibition of bacterial IMP-1 using nitrocefin as substrate preincubated for 15 mins followed by susbtrate addition and measured after 10 mins by spectrophotometric method. Details: species or system Bacteria.
Test [10] has as its system Escherichia coli. The experiment in a line: Inhibition of TEM/CTX-M/SHV/Cephalosporinase in Escherichia coli EC1552 assessed as cefepime antibacterial activity at 4 ug/ml after 16 to 20 hrs by CLSI-based microbroth dilution method (reference value: […] ug/ml).
Test [11] concerns Escherichia coli. The experiment in a line: Inhibition of NDM-1/CMY-6/OXA-1 in Escherichia coli CDC-0055 assessed as cefepime antibacterial activity at 8 ug/ml after 16 to 20 hrs by CLSI-based microbroth dilution method. The procedure, abridged: (§2)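 MDR β-lactamase-producing Gram-negative clinical isolates. […] MIC was reported as the inhibitor concentration that restores the partner's antibacterial activity.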

Test [12] has as its system Escherichia coli. Nature of the test: Inhibition of NDM in Escherichia coli CDC-0452 assessed as meropenem antibacterial activity at 4 ug/ml after 16 to 20 hrs by CLSI-based microbroth dilution method (reference value: […] ug/ml).
Test [13] relates to Pseudomonas aeruginosa. The experiment in a line: Inhibition of KPC-2/PDC-42 in Pseudomonas aeruginosa CDC-0356 assessed as piperacillin antibacterial activity at 16 ug/ml after 16 to 20 hrs by CLSI-based microbroth dilution method (Rvb > […] ug/ml).
Test [14] has as its system Enterobacter cloacae. Nature of the test: Inhibition of TEM/CTX-M/SHV/Cephalosporinase in Enterobacter cloacae CH23 assessed as cefepime antibacterial activity at 4 ug/ml after 16 to 20 hrs by CLSI-based microbroth dilution method (Rvb > […] ug/ml).
Test [15] relates to Escherichia coli. The experiment in a line: Inhibition of NDM in Escherichia coli CDC-0452 assessed as piperacillin antibacterial activity at 16 ug/ml after 16 to 20 hrs by CLSI-based microbroth dilution method (Rvb > […] ug/ml).
Test [16] is described as follows: Inhibition of bacterial CTX-M-15 using cefotaxime as substrate preincubated for 15 mins followed by susbtrate addition and measured after 10 mins by spectrophotometric method. Details: species or system Bacteria.
A short description of test [17]: Inhibition of bacterial CMY-2 using nitrocefin as substrate preincubated for 15 mins followed by susbtrate addition and measured after 10 mins by spectrophotometric method. Also on record: species or system Bacteria.
Test [18] has as its system Escherichia coli. Nature of the test: Inhibition of NDM-1/CMY-6/OXA-1 in Escherichia coli CDC-0055 assessed as piperacillin antibacterial activity at 16 ug/ml after 16 to 20 hrs by CLSI-based microbroth dilution method. The essentials:
as §2

For test [19], the system named is Pseudomonas aeruginosa. Nature of the test: Inhibition of KPC-2/PDC-42 in Pseudomonas aeruginosa CDC-0356 assessed as cefepime antibacterial activity at 8 ug/ml after 16 to 20 hrs by CLSI-based microbroth dilution method (Rvb > […] ug/ml).
A short description of test [20]: Inhibition of bacterial VIM-2 using nitrocefin as substrate preincubated for 15 mins followed by susbtrate addition and measured after 10 mins by spectrophotometric method. Also on record: species or system Bacteria. The procedure, abridged: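 Purified β-lactamase inhibition. IC50 values are the average of duplicates unless otherwise indicated.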
The subject of test [21] is Pseudomonas aeruginosa. The experiment in a line: Inhibition of VIM in Pseudomonas aeruginosa CDC-0457 assessed as cefepime antibacterial activity at 8 ug/ml after 16 to 20 hrs by CLSI-based microbroth dilution method.
Test [22] can be described thus: Inhibition of bacterial NDM-1 using cefepime as substrate preincubated for 15 mins followed by susbtrate addition and measured after 10 mins by spectrophotometric method. Details: species or system Bacteria.
Test [23] in a line: Inhibition of bacterial SHV-5 using cefotaxime as substrate preincubated for 15 mins followed by susbtrate addition and measured after 10 mins by spectrophotometric method. Details: species or system Bacteria.
Test [24] deals with Pseudomonas aeruginosa. Nature of the test: Inhibition of VIM in Pseudomonas aeruginosa CDC-0457 assessed as meropenem antibacterial activity at 4 ug/ml after 16 to 20 hrs by CLSI-based microbroth dilution method.
Test [25] has as its system Pseudomonas aeruginosa. The experiment in a line: Inhibition of VIM-1/VIM-2/VIM-4/NDM-1 in Pseudomonas aeruginosa assessed as cefepime antibacterial activity at 4 ug/ml after 16 to 20 hrs by CLSI-based microbroth dilution method. The procedure, abridged:
as §1

The test system of test [26] is Pseudomonas aeruginosa. The experiment in a line: Inhibition of KPC-2/PDC-42 in Pseudomonas aeruginosa CDC-0356 assessed as meropenem antibacterial activity at 4 ug/ml after 16 to 20 hrs by CLSI-based microbroth dilution method (reference value: […] ug/ml).
Test [27] has as its system Klebsiella pneumoniae. The experiment in a line: Inhibition of VIM-1/VIM-2/VIM-4/NDM-1 in Klebsiella pneumoniae assessed as cefepime antibacterial activity at 4 ug/ml after 16 to 20 hrs by CLSI-based microbroth dilution method.
For test [28], the system named is Staphylococcus aureus. The experiment in a line: Antibacterial activity against wild type Staphylococcus aureus ATCC 29213 after 16 to 20 hrs by CLSI-based microbroth dilution method. The test is classed as functional.
Test [29] concerns Escherichia coli. Nature of the test: Antibacterial activity against Escherichia coli J53 expressing SHV5/ AmpC/TEM-1 after 16 to 20 hrs by CLSI-based microbroth dilution method. The test is classed as functional.
In test [30] the test system is Enterobacter cloacae. The experiment in a line: Antibacterial activity against Enterobacter cloacae 144200 expressing p99 AmpC after 16 to 20 hrs by CLSI-based microbroth dilution method. Format: functional.
The subject of test [31] is Klebsiella pneumoniae. The experiment in a line: Antibacterial activity against wild type Klebsiella pneumoniae CI 09 after 16 to 20 hrs by CLSI-based microbroth dilution method. Format: functional.
The subject of test [32] is Escherichia coli. The experiment in a line: Antibacterial activity against wild type Escherichia coli ATCC 25922 after 16 to 20 hrs by CLSI-based microbroth dilution method. Format: functional.
Test [33] concerns Klebsiella aerogenes. Nature of the test: Antibacterial activity against Enterobacter aerogenes 188548 expressing AmpC after 16 to 20 hrs by CLSI-based microbroth dilution method. The test is classed as functional.
Test [34] has as its system Staphylococcus aureus. The experiment in a line: Antibacterial activity against methicillin resistant Staphylococcus aureus 33591 after 16 to 20 hrs by CLSI-based microbroth dilution method. Format: functional.
For test [35], the system named is Pseudomonas aeruginosa. Nature of the test: Antibacterial activity against wild type Pseudomonas aeruginosa 27853 after 16 to 20 hrs by CLSI-based microbroth dilution method. Format: functional.

The structures appear in SMILES notation. In brackets after ≈: the same amount, converted by molar mass.

What is called IC50 is the concentration that inhibits the measured activity by half. As for `C[C@]1(Cn2ccnn2)[C@H](C(=O)O)N2C(=O)C[C@H]2S1(=O)=O` [TAZOBACTAM], the 50% inhibitory concentration (IC50) was 0.55 µM in [1]; 1.7 µM in [2]; above 100 µM in [9]; 0.001 µM in test [16]; 0.41 µM in [17]; above 100 µM in [20]. Also, the half-inhibitory concentration (IC50) is above 100 µM in test [22] and 0.015 µM in test [23]. The MIC in [3] is above 16 mg/L; in test [6], 8 mg/L (≈ 26.6 µM); in test [7], 4 mg/L (≈ 13.3 µM); in test [10] it was 4 mg/L (≈ 13.3 µM); in test [11], above 16 mg/L; in test [12] it was above 16 mg/L. The MIC in [13], in test [14], in test [15], in test [18], in test [19] and in [21] was above 16 mg/L each time. Further, the MIC in test [24] and in test [26] was above 16 mg/L in each case. Moreover, the MIC50 in [4], in test [5], in [8], in [25] and in test [27] was above 32 mg/L in each case. The MIC90 in [4], in test [5], in test [8], in [25] and in test [27] was above 32 mg/L each time.

With `C[C@@H](O)[C@H]1C(=O)N2C(C(=O)O)=C(S[C@@H]3CN[C@H](C(=O)N(C)C)C3)[C@H](C)[C@H]12` [MEROPENEM], the MIC in test [28] worked out at 0.06 mg/L (≈ 0.156 µM); in [29], 0.06 mg/L (≈ 0.156 µM); in [30] it was 0.25 mg/L (≈ 0.652 µM); in [31] it was 0.06 mg/L (≈ 0.156 µM); in test [32], 0.03 mg/L (≈ 0.0782 µM); in test [33], 2 mg/L (≈ 5.22 µM). Besides, the figures for the MIC in test [34] and in test [35] were 32 mg/L (≈ 83.4 µM) and 1 mg/L (≈ 2.61 µM), respectively.

For the origin of these results see ChEMBL document CHEMBL4354828, “Discovery of Taniborbactam (VNRX-5133): A Broad-Spectrum Serine- and Metallo-β-lactamase Inhibitor for Carbapenem-Resistant Bacterial Infections” (J Med Chem, 2020).
